This is a sample that favours compounds with a hit; in the whole collection about 1.1% have one here.
PMI act – activators of human PMI, primary screen, biochemical, fluorescence intensity, near-Km mannose 6-phosphate | Mannose-6-phosphate isomerase (Homo sapiens), P34949 | purified human PMI, coupled resazurin fluorescence, 20 min; hits give high values; 1 = vehicle control, 0 substrate-free wells | activation factor at 20 µM | actives 0.005% (n = 190,000);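 active = activation factor of 2 or more at 20 µM, relative to plate controls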
Target sequence (P34949 whole entry, looked up): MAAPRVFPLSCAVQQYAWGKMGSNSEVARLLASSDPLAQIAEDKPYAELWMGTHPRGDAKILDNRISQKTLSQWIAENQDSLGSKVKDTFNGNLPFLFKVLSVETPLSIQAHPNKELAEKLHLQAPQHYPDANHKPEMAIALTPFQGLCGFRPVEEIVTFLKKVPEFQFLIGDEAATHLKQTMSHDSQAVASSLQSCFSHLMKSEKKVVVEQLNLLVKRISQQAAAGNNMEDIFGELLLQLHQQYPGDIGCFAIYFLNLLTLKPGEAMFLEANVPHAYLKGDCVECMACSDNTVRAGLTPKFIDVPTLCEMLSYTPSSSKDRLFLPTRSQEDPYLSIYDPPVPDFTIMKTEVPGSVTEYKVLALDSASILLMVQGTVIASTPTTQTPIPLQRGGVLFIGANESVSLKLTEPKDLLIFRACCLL
PMI act hi M6P – human PMI activators, high substrate, primary screen, biochemical, fluorescence intensity, near-saturating mannose 6-phosphate; coupled PMI enzyme assay, resazurin fluorescence, 20 min; hits give high values; 1 = untreated enzyme, 0 = substrate-free blank; AID 1216, 2008; actives 0.34% (n = 190,000); Mannose-6-phosphate isomerase (Homo sapiens), P34949; activation factor at 20 µM;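 active = activation factor of 2 or more at 20 µM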
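Test system: human PMI in coupled enzyme assay; Input: PMI at 15 ng/mL final; Medium: HEPES buffer, pH 7.4; Schedule: 20 min incubation at room temperature; Technique: resorufin fluorescence at Ex 544/Em 590 nm; Compound: 20 µM single dose; Probe or stimulus: Near-saturating mannose-6-phosphate, 1.0 mM.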
Diaphorase act – compounds boosting diaphorase resazurin reduction – biochemical, uHTS, resorufin fluorescence, counter-screen for diaphorase-coupled primary assays, primary screen; Diaphorase/resazurin coupled assay, 16 min; hits give high values; 1 = vehicle wells, 0 = NADH-free wells; activation factor at 20 µM; actives 0.005% (n = 190,000);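 active = diaphorase activity raised at least twofold by the compound at 20 µM; inactive = activation factor below 2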
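Test system: Clostridium kluyveri diaphorase, purified enzyme; input: enzyme 0.07 U/mL final; buffer or medium: 50 mM HEPES pH 7.4 with 4.542 mM MgCl2, 0.005% Tween 20; also added: 0.114 mM NADH and 0.1 mM resazurin, final amounts; schedule: 16 min enzyme reaction, ambient temperature; technique: fluorescence of resorufin, 544 nm excitation, 590 nm emission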
G6PDH counter – L. mesenteroides G6PDH inhibitors, counter-screen for G6PDH-coupled screening assays, biochemical, Leuconostoc mesenteroides enzyme. inhibition, % at 5 µM. glucose-6-phosphate dehydrogenase [Leuconostoc mesenteroides]. Purified L. mesenteroides G6PDH, diaphorase/resazurin coupled fluorescence, 45 min. actives 0.12% (n = 200,000); in the data active = inhibition above about 50%
Diaphorase inh – diaphorase inhibitors and chemical oxidizers, primary screen, counter-screen for diaphorase-coupled primary assays, biochemical, uHTS, resorufin fluorescence | inhibition, % at 20 µM | diaphorase resazurin-to-resorufin fluorescence, NADH, 16 min; bacterial (C. kluyveri) enzyme, not human | actives 0.69% (n = 190,000) | AID 1217, 2008;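 active = primary screen inhibition at 20 µM above a set limit, cut at about 50% in these data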;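 note: plate controls were DMSO with full reaction for no effect and wells lacking NADH for full effect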
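Detection: fluorescence of resorufin formed from resazurin, Ex 544/Em 590 nm; test system: Clostridium kluyveri diaphorase enzyme; amount: 0.14 U/mL diaphorase, enzyme working solution; times: 16-min room-temperature incubation before reading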
Active calls of the source: *.

SMILES	PMI act	PMI act hi M6P	Diaphorase act	G6PDH counter	Diaphorase inh
Cc1ccc(NC(=O)CN2C(=O)S/C(=C/c3ccc(-c4cccc(C(=O)O)c4)o3)C2=O)cc1	1.1	1.1	0.4	9	57*
CCC(CC)C(=O)OCC(=O)Nc1cccc([N+](=O)[O-])c1	1	1.1	1	9	0
Cc1cccc(N=Cc2c(O)cc(C)oc2=O)c1	1.1	1	1	4	-5
CCOC(=O)/C=C(/C)N1N=C(c2ccc(OC)cc2)CC1c1cccc([N+](=O)[O-])c1 (stereo unspecified)	1.6	2.3*	1	-20	-2
O=C(CN1CCN(CC(=O)c2ccc(F)cc2)CC1)Nc1ccccc1Cl	1.4	2.2*	0.9	0	11
O=C(NCCc1ccccc1)c1cc(=O)[nH]c2ccccc12	1	1	0.9	0	12
O=C(O)C/C=C(/NC(=O)OCc1ccccc1)C(=O)OCc1ccccc1	1.9	2.8*	0.9	9	6
CCOC(=O)C(=NC1CCS(=O)(=O)C1)NNc1ccc(Br)cc1 (stereo unspecified)	1.6	2.4*	0.9	-1	13
CCC1=NN2C(=N)/C(=C\c3cccn3-c3ccc(Br)cc3)C(=O)N=C2S1	1.1	1.1	0.6	-1	41
O=C1/C(=C/Nc2ccc3c(c2)OCO3)CCc2ccccc21	0	0.2	0.3	53*	75*
CSCCC(=O)Nc1nc(-c2ccccn2)cs1	1.7	2.2*	1	22	3
O=C1CCCC2=C1C(c1ccc(O)c(O)c1)Nc1ccc3ncccc3c12 (stereo unspecified)	0.5	0.5	0.3	28	71*
CCOC(=O)Cc1csc(NC(=O)NC2(C(F)(F)F)Oc3ccc(Cl)cc3O2)n1 (stereo unspecified)	0.5	0.5	0.6	33	42
Cc1ccc2[nH]c3c(c2c1)CCN1C(=O)OC(C)(C)C31C (stereo unspecified)	1.1	1.1	0.9	4	13
CCOCCCNc1ccc(N2C(=O)C3CCCCC3C2=O)cc1[N+](=O)[O-] (stereo unspecified)	1	1.1	1	-4	4
CC(=O)NC1(c2ccccc2)CCN(c2cc(C)nc(-c3ccccc3)n2)CC1	0.9	0.9	0.9	20	6
CC(=O)N/N=C/c1c(C)[nH]n(-c2ccccc2)c1=O	0.7	0.9	0.4	18	56*
Cc1ccc(NC(=S)N/N=C2\CCCCC2C)cc1 (stereo unspecified)	1.8	2*	0.8	0	16
COc1ccc(-n2c(=O)c3ccccc3n(Cc3ccccc3F)c2=O)cc1OC	0.9	1	0.9	3	5
COc1ccc2oc(=O)c(/C(C)=N/Nc3ccccc3)cc2c1	1.9	2.5*	0.8	9	16
CN(C)Cc1c(O)ccc2c3c(c(=O)oc12)CCCCC3	1	1	0.9	3	8
CC1(C)Cc2[nH]c(=S)c(C#N)cc2CO1	1.4	1.5	1	0	2
COc1cccc(C(=O)NC2CC3CCCC(C2)N3CC(=O)Nc2ccccc2)c1 (stereo unspecified)	0.8	1	0.4	11	58*
O=C1CSC(=Nc2ccccc2)N1	0.9	1	0.9	2	9
O=[N+]([O-])C1=CC=C2C(=NC3(CCCCC3)N2O)C1=NCCc1ccccc1	0.4	0.4	0.4	15	63*
Cc1ccc(S(=O)(=O)N/N=C\c2ccc([N+](=O)[O-])o2)cc1	1.5	2.1*	0.8	-10	23

Assay outcomes (PubChem BioAssay)
